In ChEMBL document CHEMBL1275275, “Preparation of new polycyclic compounds derived from benzofurans and furochromones. An approach to novel 1,2,3-thia-, and selena-diazolofurochromones of anticipated antitumor activities” (Eur J Med Chem, 2010):
Converted amounts (≈) assume the structure as drawn.

Columns and labels:
Format in all cases: functional, cell-based
HeLa = assay: Antitumor activity against human HeLa cells
Procedure, shortened: (§1)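 In vitro cytotoxicity against human carcinoma cell lines. Surviving fraction was plotted against drug concentration to give survival curves. IC50 was read from these curves as the dose reducing survival to 50%, in µg/ml.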

HCT-116 = assay: Antitumor activity against human HCT116 cells; procedure, shortened: as §1
MCF7 = assay: Antitumor activity against human MCF7 cells
Procedure, shortened: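 Human MCF-7 breast carcinoma cells treated in vitro across a range of drug concentrations. Surviving fraction plotted against concentration to give survival curves. IC50 (µg/ml), the dose that reduces survival to 50%, read from these curves. Doxorubicin served as reference drug.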

HepG2 = assay: Antitumor activity against human HepG2 cells; procedure, shortened: as §1
[1] = Homo sapiens, MCF7, read-out: IC50

Structure (SMILES)	IC50 (HeLa) [µg/mL]	IC50 (HCT-116) [µg/mL]	IC50 (MCF7; [1]) [µg/mL]	IC50 (HepG2) [µg/mL]	IC50 (MCF7; mcf7)
COc1c2c(cc3occc13)OC(C)(C)c1[se]nnc1-2	6.02 (≈ 18 µM)	4.8 (≈ 14.3 µM)	5.56 (≈ 16.6 µM)	11.5 (≈ 34.3 µM)	–
COc1c(C(/C=C(\C)N2CCCC2)=C2C(=O)c3ccccc3C2=O)c(O)cc2occc12	–	–	15.5 (≈ 36.1 µM)	–	–
COc1c2c(c(OC)c3occc13)OC(C)(C)c1[se]nnc1-2	4.35 (≈ 11.9 µM)	4.65 (≈ 12.7 µM)	15.8 (≈ 43.3 µM)	15.9 (≈ 43.5 µM)	–
COc1c2occc2c(OC)c2c(C=C(C)N3CCCC3)c(C#N)c(=N)oc12	5.11 (≈ 13.5 µM)	4.8 (≈ 12.7 µM)	8.61 (≈ 22.7 µM)	10.9 (≈ 28.7 µM)	–
COc1c2c(c(OC)c3occc13)OC1(CCCCC1)C/C2=N\NC(N)=O	4.19 (≈ 11.2 µM)	4.04 (≈ 10.8 µM)	10.6 (≈ 28.4 µM)	8.61 (≈ 23.1 µM)	–
COc1c2c(cc3occc13)OC(C)(C)C/C2=N\NC(N)=O	–	–	10.9 (≈ 35.9 µM)	–	–
CCC1(C)Oc2c(c(OC)c3ccoc3c2OC)-c2nn[se]c21 (stereo not drawn)	6.02 (≈ 15.9 µM)	8.92 (≈ 23.5 µM)	12.7 (≈ 33.5 µM)	9.53 (≈ 25.1 µM)	–
COc1c(C(/C=C(\C)N2CCCC2)=C2C(=O)c3ccccc3C2=O)c(O)c(OC)c2occc12	–	–	13.2 (≈ 28.7 µM)	–	–
CCC1(C)C/C(=N\NC(N)=O)c2c(c(OC)c3occc3c2OC)O1 (stereo not drawn)	–	–	13.9 (≈ 40 µM)	–	–
COc1c2c(c(OC)c3occc13)OC1(CCCCC1)c1snnc1-2	–	–	14.9 (≈ 41.6 µM)	–	–
COc1c2c(c(OC)c3occc13)OC1(CCCCC1)c1[se]nnc1-2	5.57 (≈ 13.7 µM)	4.19 (≈ 10.3 µM)	15 (≈ 37 µM)	9.53 (≈ 23.5 µM)	–
COc1c2c(cc3occc13)OC1(CCCCC1)c1snnc1-2	–	–	15.9 (≈ 48.4 µM)	–	–
COc1c2c(cc3occc13)OC1(CCCCC1)c1[se]nnc1-2	7.24 (≈ 19.3 µM)	3.89 (≈ 10.4 µM)	16.5 (≈ 44 µM)	14.6 (≈ 38.9 µM)	–
COc1c2c(c(OC)c3occc13)OC(C)(C)C/C2=N\NC(N)=O	–	–	20.8 (≈ 62.4 µM)	–	–
COc1c2occc2c(OC)c2c(C=C(C)N3CCCCC3)c(C#N)c(=N)oc12	4.8 (≈ 12.2 µM)	4.34 (≈ 11 µM)	–	8.46 (≈ 21.5 µM)	Not Active
COc1c2c(cc3occc13)OC1(CCCCC1)C/C2=N\NC(N)=O	–	–	14 (≈ 40.8 µM)	–	–
COc1cccc2c1C(=O)c1c(O)c3c(c(O)c1C2=O)C[C@@](O)(C(=O)CO)C[C@@H]3O[C@H]1C[C@H](N)[C@H](O)[C@H](C)O1 [DOXORUBICIN]	4.19 (≈ 7.71 µM)	3.73 (≈ 6.86 µM)	–	3.73 (≈ 6.86 µM)	–
